According to ChEMBL document CHEMBL1132310, “New 4-aminoquinoline Mannich base antimalarials. 1. Effect of an alkyl substituent in the 5'-position of the 4'-hydroxyanilino side chain” (J Med Chem, 1999):
pIC50: −log10 of the molar value.

How the values were obtained:
[1] = Resistance factor by IC50(K1)/IC50(HB3); assay type: functional
Procedure, shortened: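 P. falciparum K1 (uncloned, CQ-resistant) and HB3 (sensitive), both from Thailand, were cultured in human erythrocytes in RPMI 1640/HEPES/NaHCO3 with 10% human serum under 3% O2/4% CO2. Assays ran 48 h at 2% parasitemia and 0.5% hematocrit, in triplicate, from DMSO stocks diluted in medium. [3H]hypoxanthine was added at 24 h. IC50 came from probit of the log dose-response curve. The factor is K1 IC50 divided by HB3 IC50.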

Plasmodium falciparum [2] = test: In vitro inhibitory activity against chloroquine-resistant Plasmodium falciparum K1; assay type: functional, organism-based
Procedure, shortened: (§1)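 Parasites kept in continuous culture in human erythrocytes in RPMI 1640 with 25 mM HEPES, 32 mM NaHCO3 and 10% human serum, gassed 3% O2/4% CO2/93% N2. 48-h assay at 2% parasitemia, 0.5% hematocrit, triplicate. Drugs from DMSO stocks diluted in medium. [3H]hypoxanthine added at 24 h, harvested at 48 h and counted. IC50 by probit interpolation of log dose–response.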

Plasmodium falciparum [3] = test: In vitro inhibitory activity against chloroquine-sensitive Plasmodium falciparum HB3; assay type: functional, organism-based; procedure, shortened: as §1
[4] = test system: Plasmodium berghei (NS strain); test: In vivo inhibition of Plasmodium berghei infected male Swiss albino mice (Mus musculus) by oral dose
[5] = test system: Plasmodium berghei (NS strain); test: In vivo inhibition of Plasmodium berghei infected male Swiss albino mice (Mus musculus) by intraperitoneal dose; conditions: ip

Row | Compound | Resistance factor [1] | pIC50 (Plasmodium falciparum [2]) | pIC50 (Plasmodium falciparum [3]) | ED50 [4] | ED50 [5]
1 | CCN(CC)CCCC(C)Nc1ccnc2cc(Cl)ccc12 (centres undefined) | 9.57 |  |  |  | 
2 | CCN(CC)Cc1cc(Nc2ccnc3cc(Cl)ccc23)ccc1O.Cl | 5.35 | 7.88 | 8.61 | 1.92 mg/kg | 3.3 mg/kg
3 | CC(C)(C)NCc1cc(Nc2ccnc3cc(Cl)ccc23)cc(C(C)(C)C)c1O | 2.54 | 7.67 | 8.08 |  | 
4 | CCCc1cc(Nc2ccnc3cc(Cl)ccc23)cc(CNC(C)(C)C)c1O | 1.86 | 8.74 | 9.01 | 0.56 mg/kg | 0.8 mg/kg
5 | CC(C)(C)NCc1cc(Nc2ccnc3cc(Cl)ccc23)cc(C2CCCCC2)c1O | 2.13 | 7.84 | 8.17 |  | 
6 | CCc1cc(Nc2ccnc3cc(Cl)ccc23)cc(CNC(C)(C)C)c1O | 2.65 | 8.10 | 8.53 |  | 
7 | CC(C)c1cc(Nc2ccnc3cc(Cl)ccc23)cc(CNC(C)(C)C)c1O | 1.5 | 8.73 | 8.91 | 0.38 mg/kg | 0.78 mg/kg
8 | CCC(C)c1cc(Nc2ccnc3cc(Cl)ccc23)cc(CNC(C)(C)C)c1O (centres undefined) | 2.92 | 8.24 | 8.71 |  | 
9 | CC(C)(C)NCc1cc(Nc2ccnc3cc(Cl)ccc23)ccc1O [N-TERT-BUTYL-AMODIAQUINE] | 2.33 | 8.46 | 8.83 |  | 
10 | Cc1cc(Nc2ccnc3cc(Cl)ccc23)cc(CNC(C)(C)C)c1O | 3.76 | 7.95 | 8.52 |  | 
